By IC50 is commonly meant the concentration that inhibits the measured activity by half. Usually solubility stands for the dissolved amount per volume that the medium holds. The term MIC80 denotes an inhibitory concentration at the 80% level, which refers to growth in some studies and to a panel of isolates in others.

For data set [1], the system named is Staphylococcus aureus. The data set can be described thus: Inhibition of staphyloxanthin pigment formation in Staphylococcus aureus Newman after 48 hrs by spectrophotometric method. In kind it is functional, organism-based. The method, boiled down: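 Compounds as 20 mM DMSO stocks, serial 2-fold dilutions in DMSO; 40 µL added to 4 mL TSB culture, 37 °C for 48 h, in triplicate. Cells washed twice with PBS, pigment extracted with methanol, OD450 measured; IC50 from dose-response curve fit of OD data.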

Data set [2] in a line: Aqueous solubility of the compound by HPLC method. In kind it is physicochemical. The essentials:
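Calibration with standards at 50, 100, 200, 400 and 800 µg/mL in methanol (peak area vs concentration). 10 mg solid stirred in 1 mL pure water for 24 h, more added if still clear; syringe-filtered, 10 µL injected; solubility read from calibration curve.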

The target of data set [3] is T1, 4,4'-diapophytoene desaturase (4,4'-diaponeurosporene-forming) (Staphylococcus aureus (strain Newman), UniProt O07855).
T1 sequence (O07855 whole entry): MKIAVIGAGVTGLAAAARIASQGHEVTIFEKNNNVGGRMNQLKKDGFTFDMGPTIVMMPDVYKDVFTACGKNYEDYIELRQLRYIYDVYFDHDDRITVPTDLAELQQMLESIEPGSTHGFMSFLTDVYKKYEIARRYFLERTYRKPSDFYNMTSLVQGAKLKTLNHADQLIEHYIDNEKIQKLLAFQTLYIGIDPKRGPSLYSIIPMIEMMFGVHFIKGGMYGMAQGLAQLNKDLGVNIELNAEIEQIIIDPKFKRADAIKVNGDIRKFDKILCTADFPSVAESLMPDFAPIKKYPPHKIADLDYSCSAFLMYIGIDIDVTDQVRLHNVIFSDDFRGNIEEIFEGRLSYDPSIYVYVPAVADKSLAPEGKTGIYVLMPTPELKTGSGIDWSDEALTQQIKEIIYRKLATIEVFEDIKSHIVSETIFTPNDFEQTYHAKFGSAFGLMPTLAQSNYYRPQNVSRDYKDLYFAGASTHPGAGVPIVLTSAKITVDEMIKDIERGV
The data set can be described thus: Inhibition of Staphylococcus aureus Newman 6His-tagged CrtN expressed in Escherichia coli BL21(DE3) using diapophytoene as substrate assessed as pigment formation after overnight incubation by spectrophotometric method. Set-up: species or system Staphylococcus aureus subsp. aureus str. Newman. The essentials: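 Lysate of E. coli BL21(DE3) expressing 6His-CrtN (IPTG 0.5 mM, 16 °C overnight), ~1.41 mg CrtN per reaction, with diapophytoene–phosphatidylcholine emulsion in 0.02 M HEPES pH 7.5 plus FAD. Anaerobic via glucose oxidase 20 U/mL, catalase 20000 U/mL, glucose 2 mM (final). Started with lysate, overnight at 37 °C; triplicate.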

In data set [4] the target is T2, 4,4'-diapophytoene desaturase (4,4'-diaponeurosporene-forming) (Staphylococcus aureus (strain Newman)) (UniProt O07855).
T2 sequence (whole entry): T1 sequence (O07855 whole entry)
To be noted: Staphylococcus aureus subsp. aureus str. Newman; 100 uM.

The next data set relates to Trichophyton verrucosum. The data set can be described thus: Antifungal activity against Trichophyton verrucosum measured after 7 days by serial dilution method. In kind it is functional. The method, boiled down: (§1)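 Broth serial dilution MIC per NCCLS in RPMI 1640 buffered with 0.165 M MOPS; compounds in DMSO diluted in medium. Dermatophytes incubated at 28 °C, read at 7 days. MIC taken as lowest concentration giving ≥80% growth inhibition versus control (turbidity).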

The next data set concerns Nannizzia gypsea. Nature of the data set: Antifungal activity against Microsporum gypseum measured after 7 days by serial dilution method. In kind it is functional. The method, boiled down: as §1
The subject of data set [5] is Trichophyton mentagrophytes. Nature of the data set: Antifungal activity against Trichophyton mentagrophytes measured after 7 days by serial dilution method. In kind it is functional. The essentials:
as §1

The next data set deals with Trichophyton rubrum. Nature of the data set: Antifungal activity against Trichophyton rubrum measured after 7 days by serial dilution method. In kind it is functional. The method, boiled down: as §1
For data set [6], the system named is Staphylococcus aureus. Nature of the data set: Antibacterial activity against Staphylococcus aureus Mu50 infected Balb/c mouse assessed as reduction of bacterial survival in kidney at 5.2 mg, ip bid administered for 4.5 days followed by bacterial infection measured after 5 days. In kind it is functional.
The subject of data set [7] is Staphylococcus aureus. Nature of the data set: Antibacterial activity against Staphylococcus aureus Mu50 infected Balb/c mouse assessed as reduction of bacterial survival in liver at 5.2 mg, ip bid for 4.5 days administered for 4.5 days followed by bacterial infection measured after 5 days. In kind it is functional.
In data set [8] the test system is Staphylococcus aureus. The data set can be described thus: Antibacterial activity against Staphylococcus aureus USA400 MW2 infected Balb/c mouse assessed as reduction of bacterial survival in liver at 1.3 mg, ip bid administered for 4.5 days followed by bacterial infection measured after 5 days. In kind it is functional. The essentials: (§2)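 Female BALB/c mice, 6–8 weeks. Compound in sterile water ip once and every 12 h for 108 h, total 50 or 200 mg/kg; water controls. Infected 12 h after first dose with 4 × 10^7 CFU USA400 MW2 (100 µL). Killed 5 days post infection; liver or kidney CFU counted on TSA after homogenising in PBS/0.1% Triton X-100. n = 13; two-tailed Mann-Whitney.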

Data set [9] has as its system Staphylococcus aureus. The data set can be described thus: Antibacterial activity against Staphylococcus aureus USA400 MW2 infected Balb/c mouse assessed as reduction of bacterial survival in kidney at 5.2 mg, ip bid administered for 4.5 days followed by bacterial infection measured after 5 days. In kind it is functional. The essentials:
as §2

Data set [10] relates to Staphylococcus aureus. Nature of the data set: Antibacterial activity against Staphylococcus aureus Mu50 infected Balb/c mouse assessed as reduction of bacterial survival in kidney at 1.3 mg, ip bid administered for 4.5 days followed by bacterial infection measured after 5 days. In kind it is functional.
In data set [11] the test system is Staphylococcus aureus. Nature of the data set: Antibacterial activity against Staphylococcus aureus USA400 MW2 infected Balb/c mouse assessed as reduction of bacterial survival in liver at 5.2 mg, ip bid administered for 4.5 days followed by bacterial infection measured after 5 days. In kind it is functional. The method, boiled down:
as §2

The subject of data set [12] is Staphylococcus aureus. The data set can be described thus: Antibacterial activity against Staphylococcus aureus USA400 MW2 infected Balb/c mouse assessed as reduction of bacterial survival in kidney at 1.3 mg, ip bid administered for 4.5 days followed by bacterial infection measured after 5 days. In kind it is functional, organism-based. The essentials: as §2
In data set [13] the test system is Staphylococcus aureus. The data set can be described thus: Antibacterial activity against Staphylococcus aureus Mu50 infected Balb/c mouse assessed as reduction of bacterial survival in liver at 1.3 mg, ip bid administered for 4.5 days followed by bacterial infection measured after 5 days. In kind it is functional.

Converted amounts (≈) assume the structure as drawn. The source made the active and inactive calls. The calls are words filed in the database; no cut-off is given here.

In the data set with Staphylococcus aureus [1], `CN(C/C=C/c1ccco1)Cc1cccc2ccoc12` yielded an IC50 above 1 µM.

In turn, `CN(C/C=C/c1ccccc1)Cc1cccc2ccoc12` had an IC50 in the data set with Staphylococcus aureus [1] of 0.247 µM.

As for `CN(C/C=C/c1ccc(Br)cc1)Cc1cccc2ccoc12.Cl`, the IC50 in the data set on Staphylococcus aureus [1] amounted to 0.00644 µM; in [3], 0.355 µM. Also, in data set [2], the solubility came out at 3900 µg/mL.

In the data set on Staphylococcus aureus [1], `C(=C\c1ccccc1)/CNCc1cccc2ccoc12` returned a half-inhibitory concentration (IC50) above 1 µM.

On to `CN(C/C=C/c1cccc([N+](=O)[O-])c1)Cc1cccc2ccoc12`, for which the IC50 with Staphylococcus aureus [1] was above 1 µM.

In turn, `CN(C/C=C/c1ccc(F)cc1)Cc1cccc2ccoc12` registered an IC50 in the data set on Staphylococcus aureus [1] of 0.0312 µM.

In turn, `CN(C/C=C/c1ccccc1)Cc1cccc2occc12` had an IC50 in the data set with Staphylococcus aureus [1] of 0.759 µM.

Regarding `CN(C/C=C/c1ccccc1)Cc1cccc2ccccc12`, the inhibition result in data set [4] is “Active”.

In the data set with Staphylococcus aureus [1], `CCN(C/C=C/c1ccccc1)Cc1cccc2ccoc12` had an IC50 above 1 µM.

As for `CN(Cc1cccc2ccoc12)C[C@@H]1C[C@H]1c1ccccc1`, the IC50 in the data set on Staphylococcus aureus [1] was above 1 µM.

`CN(C/C=C/c1ccccc1F)Cc1cccc2ccoc12`: the IC50 with Staphylococcus aureus [1] was 0.288 µM.

In the data set with Staphylococcus aureus [1], `CN(CC/C=C/c1ccccc1)Cc1cccc2ccoc12` gave an IC50 above 1 µM.

As for `CN(C/C=C/c1ccc2ccccc2c1)Cc1cccc2ccoc12`, in the data set on Staphylococcus aureus [1], the IC50 was 0.0171 µM.

Consider `CC(=O)N1CCN(c2ccc(OCC3COC(Cn4ccnc4)(c4ccc(Cl)cc4Cl)O3)cc2)CC1` (stereo not given) [KETOCONAZOLE], for which the “MIC80 (lowest concentration giving ≥80% growth inhibition)” value turned out to be 0.0625 µg/mL (≈ 0.118 µM) in the data set on Trichophyton verrucosum and 2 µg/mL (≈ 3.76 µM) in the data set with Nannizzia gypsea. In addition, in data set [5], the “MIC=<80” value came out at 0.0625 µg/mL (≈ 0.118 µM). The MIC80 against Trichophyton rubrum is 0.5 µg/mL (≈ 0.941 µM).

The compound `CN(CCCc1ccccc1)Cc1cccc2ccoc12` had a concentration for half-maximal inhibition (IC50) with Staphylococcus aureus [1] above 1 µM.

For the compound `C/C(=C\c1ccccc1)CN(C)Cc1cccc2ccoc12`, the half-inhibitory concentration (IC50) with Staphylococcus aureus [1] is above 1 µM.

Turning to `O=P([O-])([O-])C(CCCc1cccc(Cc2ccccc2)c1)S(=O)(=O)[O-].[K+].[K+].[K+]` (stereo not given), the Activity with Staphylococcus aureus [6] was found to be 0.3 deltalog10CFU; in the data set on Staphylococcus aureus [7], 2.84 deltalog10CFU; in the data set on Staphylococcus aureus [8] it was 0.25 deltalog10CFU; with Staphylococcus aureus [9] it was 1.14 deltalog10CFU; with Staphylococcus aureus [10], 0.25 deltalog10CFU; with Staphylococcus aureus [11], 1.58 deltalog10CFU. Further, the Activity in the data set on Staphylococcus aureus [13] is recorded as 1.87 deltalog10CFU. Also, in the data set on Staphylococcus aureus [12], the outcome was Active.

`CN(C/C=C/C1CCCCC1)Cc1cccc2ccoc12` came in with an IC50 with Staphylococcus aureus [1] above 1 µM.

Compound `CN(C/C=C/C=C/c1ccccc1)Cc1cccc2ccoc12` yielded an IC50 with Staphylococcus aureus [1] of 0.0042 µM.

`CN(C/C=C/c1ccc(C(C)(C)C)cc1)Cc1cccc2ccoc12`: in the data set with Staphylococcus aureus [1], the IC50 is 0.0467 µM.

Consider `CN(C/C=C/c1ccc([N+](=O)[O-])cc1)Cc1cccc2ccoc12`, for which, in the data set with Staphylococcus aureus [1], the IC50 turned out to be 0.0717 µM.

Consider `C[C@@H](c1ncncc1F)[C@](O)(Cn1cncn1)c1ccc(F)cc1F` [VORICONAZOLE], for which the “MIC80 (lowest concentration giving ≥80% growth inhibition)” value with Trichophyton verrucosum worked out at 0.03125 µg/mL (≈ 0.0895 µM); in the data set with Nannizzia gypsea, 0.25 µg/mL (≈ 0.716 µM). Moreover, in [5], the “MIC=<80” value is 0.03125 µg/mL (≈ 0.0895 µM). This compound also had an MIC80 with Trichophyton rubrum of 0.03125 µg/mL (≈ 0.0895 µM).

For the compound `OC(Cn1cncn1)(Cn1cncn1)c1ccc(F)cc1F` [FLUCONAZOLE], the “MIC=<80” value came to 2 µg/mL (≈ 6.53 µM) with Trichophyton verrucosum, 8 µg/mL (≈ 26.1 µM) against Nannizzia gypsea, 2 µg/mL (≈ 6.53 µM) in data set [5] and 1 µg/mL (≈ 3.27 µM) in the data set with Trichophyton rubrum.

For the compound `COc1ccc(/C=C/CN(C)Cc2cccc3ccoc23)cc1.Cl`, the IC50 in the data set on Staphylococcus aureus [1] was found to be 0.0111 µM; in data set [3], 0.684 µM. This compound displayed a solubility in data set [2] of 19700 µg/mL.

In the data set on Staphylococcus aureus [1], `CN(CC#Cc1ccccc1)Cc1cccc2ccoc12` showed an IC50 of 0.164 µM.

Compound `Cc1cccc(/C=C/CN(C)Cc2cccc3ccoc23)c1` had an IC50 with Staphylococcus aureus [1] above 1 µM.

As to `CN(C/C=C/c1ccc(Cl)cc1)Cc1cccc2ccoc12.Cl`, the IC50 in the data set on Staphylococcus aureus [1] worked out at 0.0062 µM; in [3], 0.219 µM. In data set [2], this compound displayed a solubility of 7400 µg/mL.

With `CN(C/C=C/c1cccc(F)c1)Cc1cccc2ccoc12`, it took 0.513 µM to reach half-maximal inhibition with Staphylococcus aureus [1] (IC50).

As for `CN(C/C=C/c1cccc2ccccc12)Cc1cccc2ccoc12`, the IC50 with Staphylococcus aureus [1] came out at 0.888 µM.

With `C/C=C/CN(C)Cc1cccc2ccoc12`, the IC50 in the data set on Staphylococcus aureus [1] was above 1 µM.

On to `CC(C)N(C/C=C/c1ccccc1)Cc1cccc2ccoc12`, for which the IC50 in the data set with Staphylococcus aureus [1] was above 1 µM.

As for `CN(C/C=C/C1CCCC1)Cc1cccc2ccoc12`, in the data set with Staphylococcus aureus [1], the IC50 is above 1 µM.

For `COC(=O)c1ccc(/C=C/CN(C)Cc2cccc3ccoc23)cc1`, the IC50 in the data set with Staphylococcus aureus [1] was found to be 0.0169 µM.

In the case of `CN(C/C=C/c1ccc(Cl)cc1Cl)Cc1cccc2ccoc12.Cl`, the IC50 with Staphylococcus aureus [1] came to 0.00821 µM; in [3], 0.74 µM. For the same compound, the concentration in solution in data set [2] (solubility) was 7200 µg/mL.

`CN(C/C=C/c1ccccc1[N+](=O)[O-])Cc1cccc2ccoc12`: the IC50 in the data set on Staphylococcus aureus [1] was above 1 µM.

Turning to `Cc1ccc(/C=C/CN(C)Cc2cccc3ccoc23)cc1`, the IC50 in the data set on Staphylococcus aureus [1] turned out to be 0.0352 µM.

(Values after ChEMBL document CHEMBL3813689, “Discovery of Potent Benzofuran-Derived Diapophytoene Desaturase (CrtN) Inhibitors with Enhanced Oral Bioavailability for the Treatment of Methicillin-Resistant Staphylococcus aureus (MRSA) Infections” (J Med Chem, 2016).)
